Reference: ChEMBL document CHEMBL3864165, “Design, synthesis, and AChE inhibitory activity of new benzothiazole-piperazines” (Bioorg Med Chem Lett, 2016)

Key:
[1] = molecular target: Acetylcholinesterase (Electrophorus electricus) (UniProt O42275); test: Inhibition of electric eel AChE at 10^-6 M preincubated for 15 mins followed by acetylthiocholine iodide substrate addition measured for 5 mins by Ellman's spectrophotometric method relative to control
Acetylcholinesterase [2] = molecular target: T1, Acetylcholinesterase (Electrophorus electricus, UniProt O42275); test: Inhibition of electric eel AChE preincubated for 15 mins followed by acetylthiocholine iodide substrate addition measured for 5 mins by Ellman's spectrophotometric method
[3] = molecular target: Acetylcholinesterase (Electrophorus electricus) (UniProt O42275); test: Inhibition of electric eel AChE at 10^-7 M preincubated for 15 mins followed by acetylthiocholine iodide substrate addition measured for 5 mins by Ellman's spectrophotometric method relative to control
[4] = molecular target: Acetylcholinesterase (Electrophorus electricus) (UniProt O42275); test: Inhibition of electric eel AChE at 10^-3 M preincubated for 15 mins followed by acetylthiocholine iodide substrate addition measured for 5 mins by Ellman's spectrophotometric method relative to control
[5] = molecular target: Acetylcholinesterase (Electrophorus electricus) (UniProt O42275); test: Inhibition of electric eel AChE at 10^-4 M preincubated for 15 mins followed by acetylthiocholine iodide substrate addition measured for 5 mins by Ellman's spectrophotometric method relative to control
Acetylcholinesterase [6] = molecular target: T1, Acetylcholinesterase; test: Mixed-type inhibition of electric eel AChE preincubated for 15 mins followed by acetylthiocholine iodide substrate addition measured for 5 mins by Lineweaver-Burk plot analysis
Procedure, shortened: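 Substrate-velocity curves recorded with and without inhibitor, with initial velocities measured at acetylthiocholine (ATC) concentrations from 600 µM down to 18.75 µM. Data analysed as 1/V plots. Ki taken as the x-axis intercept of a secondary plot of 1/V versus inhibitor concentration.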

[7] = Cytotoxicity against mouse NIH/3T3 cells after 24 hrs by MTT assay; details: NIH/3T3 cells
Salmonella typhimurium [8] = test: Genotoxicity in Salmonella typhimurium TA98 assessed as increase in number of revertants at 0.156 mg/ml in presence of aroclor-1254-induced Sprague-Dawley rat liver S9 fraction by Ames-MPF assay relative to control; type: toxicity, organism-based; details: salmonella enterica subsp. enterica serovar typhimurium
Procedure, shortened: (§1)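 Ames MPF microplate fluctuation format, run with and without S9 metabolic activation. The read-out is the count of positive (revertant) wells. A run is accepted only when positive controls give more than 25 positive wells and negative controls give fewer than eight.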

Salmonella typhimurium [9] = test: Genotoxicity in Salmonella typhimurium TA98 assessed as increase in number of revertants at 0.3125 mg/ml in presence of aroclor-1254-induced Sprague-Dawley rat liver S9 fraction by Ames-MPF assay relative to control; type: toxicity, organism-based; details: salmonella enterica subsp. enterica serovar typhimurium; procedure, shortened: as §1
Salmonella typhimurium [10] = test: Genotoxicity in Salmonella typhimurium TA98 assessed as increase in number of revertants at 0.625 mg/ml in presence of aroclor-1254-induced Sprague-Dawley rat liver S9 fraction by Ames-MPF assay relative to control; type: toxicity, organism-based; details: salmonella enterica subsp. enterica serovar typhimurium; procedure, shortened: as §1
Salmonella typhimurium [11] = test: Genotoxicity in Salmonella typhimurium TA98 assessed as increase in number of revertants at 1.25 mg/ml in presence of aroclor-1254-induced Sprague-Dawley rat liver S9 fraction by Ames-MPF assay relative to control; type: toxicity, organism-based; details: salmonella enterica subsp. enterica serovar typhimurium; procedure, shortened: as §1
Salmonella typhimurium [12] = test: Genotoxicity in Salmonella typhimurium TA98 assessed as increase in number of revertants at 2.5 mg/ml in presence of aroclor-1254-induced Sprague-Dawley rat liver S9 fraction by Ames-MPF assay relative to control; type: toxicity, organism-based; details: salmonella enterica subsp. enterica serovar typhimurium; procedure, shortened: as §1
Salmonella typhimurium [13] = test: Genotoxicity in Salmonella typhimurium TA98 assessed as increase in number of revertants at 5 mg/ml in presence of aroclor-1254-induced Sprague-Dawley rat liver S9 fraction by Ames-MPF assay relative to control; type: toxicity, organism-based; details: salmonella enterica subsp. enterica serovar typhimurium; procedure, shortened: as §1
Salmonella typhimurium [14] = test: Genotoxicity in Salmonella typhimurium TA98 assessed as increase in number of revertants at 0.156 mg/ml in absence of aroclor-1254-induced Sprague-Dawley rat liver S9 fraction by Ames-MPF assay relative to control; type: toxicity, organism-based; details: salmonella enterica subsp. enterica serovar typhimurium; procedure, shortened: as §1
Salmonella typhimurium [15] = test: Genotoxicity in Salmonella typhimurium TA98 assessed as increase in number of revertants at 0.3125 mg/ml in absence of aroclor-1254-induced Sprague-Dawley rat liver S9 fraction by Ames-MPF assay relative to control; type: toxicity, organism-based; details: salmonella enterica subsp. enterica serovar typhimurium; procedure, shortened: as §1
Salmonella typhimurium [16] = test: Genotoxicity in Salmonella typhimurium TA98 assessed as increase in number of revertants at 0.625 mg/ml in absence of aroclor-1254-induced Sprague-Dawley rat liver S9 fraction by Ames-MPF assay relative to control; type: toxicity, organism-based; details: salmonella enterica subsp. enterica serovar typhimurium; procedure, shortened: as §1
Salmonella typhimurium [17] = test: Genotoxicity in Salmonella typhimurium TA98 assessed as increase in number of revertants at 1.25 mg/ml in absence of aroclor-1254-induced Sprague-Dawley rat liver S9 fraction by Ames-MPF assay relative to control; type: toxicity, organism-based; details: salmonella enterica subsp. enterica serovar typhimurium; procedure, shortened: as §1
Salmonella typhimurium [18] = test: Genotoxicity in Salmonella typhimurium TA98 assessed as increase in number of revertants at 2.5 mg/ml in absence of aroclor-1254-induced Sprague-Dawley rat liver S9 fraction by Ames-MPF assay relative to control; type: toxicity, organism-based; details: salmonella enterica subsp. enterica serovar typhimurium; procedure, shortened: as §1
Salmonella typhimurium [19] = test: Genotoxicity in Salmonella typhimurium TA98 assessed as increase in number of revertants at 5 mg/ml in absence of aroclor-1254-induced Sprague-Dawley rat liver S9 fraction by Ames-MPF assay relative to control; type: toxicity, organism-based; details: salmonella enterica subsp. enterica serovar typhimurium; procedure, shortened: as §1
Salmonella typhimurium [20] = test: Genotoxicity in Salmonella typhimurium TA100 assessed as increase in number of revertants at 0.156 mg/ml in presence of aroclor-1254-induced Sprague-Dawley rat liver S9 fraction by Ames-MPF assay relative to control; type: toxicity, organism-based; details: salmonella enterica subsp. enterica serovar typhimurium; procedure, shortened: as §1
Salmonella typhimurium [21] = test: Genotoxicity in Salmonella typhimurium TA100 assessed as increase in number of revertants at 0.3125 mg/ml in presence of aroclor-1254-induced Sprague-Dawley rat liver S9 fraction by Ames-MPF assay relative to control; type: toxicity, organism-based; details: salmonella enterica subsp. enterica serovar typhimurium; procedure, shortened: as §1
Salmonella typhimurium [22] = test: Genotoxicity in Salmonella typhimurium TA100 assessed as increase in number of revertants at 0.625 mg/ml in presence of aroclor-1254-induced Sprague-Dawley rat liver S9 fraction by Ames-MPF assay relative to control; type: toxicity, organism-based; details: salmonella enterica subsp. enterica serovar typhimurium; procedure, shortened: as §1
Salmonella typhimurium [23] = test: Genotoxicity in Salmonella typhimurium TA100 assessed as increase in number of revertants at 1.25 mg/ml in presence of aroclor-1254-induced Sprague-Dawley rat liver S9 fraction by Ames-MPF assay relative to control; type: toxicity, organism-based; details: salmonella enterica subsp. enterica serovar typhimurium; procedure, shortened: as §1
Salmonella typhimurium [24] = test: Genotoxicity in Salmonella typhimurium TA100 assessed as increase in number of revertants at 2.5 mg/ml in presence of aroclor-1254-induced Sprague-Dawley rat liver S9 fraction by Ames-MPF assay relative to control; type: toxicity, organism-based; details: salmonella enterica subsp. enterica serovar typhimurium; procedure, shortened: as §1
Salmonella typhimurium [25] = test: Genotoxicity in Salmonella typhimurium TA100 assessed as increase in number of revertants at 5 mg/ml in presence of aroclor-1254-induced Sprague-Dawley rat liver S9 fraction by Ames-MPF assay relative to control; type: toxicity, organism-based; details: salmonella enterica subsp. enterica serovar typhimurium; procedure, shortened: as §1
Salmonella typhimurium [26] = test: Genotoxicity in Salmonella typhimurium TA100 assessed as increase in number of revertants at 0.156 mg/ml in absence of aroclor-1254-induced Sprague-Dawley rat liver S9 fraction by Ames-MPF assay relative to control; type: toxicity, organism-based; details: salmonella enterica subsp. enterica serovar typhimurium; procedure, shortened: as §1
Salmonella typhimurium [27] = test: Genotoxicity in Salmonella typhimurium TA100 assessed as increase in number of revertants at 0.3125 mg/ml in absence of aroclor-1254-induced Sprague-Dawley rat liver S9 fraction by Ames-MPF assay relative to control; type: toxicity, organism-based; details: salmonella enterica subsp. enterica serovar typhimurium; procedure, shortened: as §1
Salmonella typhimurium [28] = test: Genotoxicity in Salmonella typhimurium TA100 assessed as increase in number of revertants at 0.625 mg/ml in absence of aroclor-1254-induced Sprague-Dawley rat liver S9 fraction by Ames-MPF assay relative to control; type: toxicity, organism-based; details: salmonella enterica subsp. enterica serovar typhimurium; procedure, shortened: as §1
Salmonella typhimurium [29] = test: Genotoxicity in Salmonella typhimurium TA100 assessed as increase in number of revertants at 1.25 mg/ml in absence of aroclor-1254-induced Sprague-Dawley rat liver S9 fraction by Ames-MPF assay relative to control; type: toxicity, organism-based; details: salmonella enterica subsp. enterica serovar typhimurium; procedure, shortened: as §1
Salmonella typhimurium [30] = test: Genotoxicity in Salmonella typhimurium TA100 assessed as increase in number of revertants at 2.5 mg/ml in absence of aroclor-1254-induced Sprague-Dawley rat liver S9 fraction by Ames-MPF assay relative to control; type: toxicity, organism-based; details: salmonella enterica subsp. enterica serovar typhimurium; procedure, shortened: as §1
Salmonella typhimurium [31] = test: Genotoxicity in Salmonella typhimurium TA100 assessed as increase in number of revertants at 5 mg/ml in absence of aroclor-1254-induced Sprague-Dawley rat liver S9 fraction by Ames-MPF assay relative to control; type: toxicity, organism-based; details: salmonella enterica subsp. enterica serovar typhimurium; procedure, shortened: as §1
[32] = Ratio of compound IC50 to donepezil IC50 for mouse NIH/3T3 cells; type: ADME, cell-based; details: read-out: Ratio IC50

Sequence of Acetylcholinesterase (Electrophorus electricus) (O42275 24-633 limits assumed): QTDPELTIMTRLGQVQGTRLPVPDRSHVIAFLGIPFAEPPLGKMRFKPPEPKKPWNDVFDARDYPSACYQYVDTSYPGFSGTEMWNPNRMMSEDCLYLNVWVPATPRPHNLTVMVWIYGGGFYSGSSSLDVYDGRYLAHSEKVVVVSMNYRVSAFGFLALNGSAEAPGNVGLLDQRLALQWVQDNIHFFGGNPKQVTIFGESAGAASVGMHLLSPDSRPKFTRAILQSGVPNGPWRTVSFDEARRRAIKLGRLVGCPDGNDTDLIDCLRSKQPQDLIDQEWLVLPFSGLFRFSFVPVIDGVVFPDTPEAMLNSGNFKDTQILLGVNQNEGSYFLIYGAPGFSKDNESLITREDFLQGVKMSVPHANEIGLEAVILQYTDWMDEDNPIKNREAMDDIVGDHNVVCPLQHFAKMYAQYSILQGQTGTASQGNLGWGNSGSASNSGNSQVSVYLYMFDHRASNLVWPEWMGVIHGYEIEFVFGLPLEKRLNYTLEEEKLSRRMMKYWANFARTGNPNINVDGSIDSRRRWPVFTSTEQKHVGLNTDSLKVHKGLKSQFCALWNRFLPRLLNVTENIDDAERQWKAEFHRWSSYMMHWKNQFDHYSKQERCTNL
T1 sequence (O42275 whole entry): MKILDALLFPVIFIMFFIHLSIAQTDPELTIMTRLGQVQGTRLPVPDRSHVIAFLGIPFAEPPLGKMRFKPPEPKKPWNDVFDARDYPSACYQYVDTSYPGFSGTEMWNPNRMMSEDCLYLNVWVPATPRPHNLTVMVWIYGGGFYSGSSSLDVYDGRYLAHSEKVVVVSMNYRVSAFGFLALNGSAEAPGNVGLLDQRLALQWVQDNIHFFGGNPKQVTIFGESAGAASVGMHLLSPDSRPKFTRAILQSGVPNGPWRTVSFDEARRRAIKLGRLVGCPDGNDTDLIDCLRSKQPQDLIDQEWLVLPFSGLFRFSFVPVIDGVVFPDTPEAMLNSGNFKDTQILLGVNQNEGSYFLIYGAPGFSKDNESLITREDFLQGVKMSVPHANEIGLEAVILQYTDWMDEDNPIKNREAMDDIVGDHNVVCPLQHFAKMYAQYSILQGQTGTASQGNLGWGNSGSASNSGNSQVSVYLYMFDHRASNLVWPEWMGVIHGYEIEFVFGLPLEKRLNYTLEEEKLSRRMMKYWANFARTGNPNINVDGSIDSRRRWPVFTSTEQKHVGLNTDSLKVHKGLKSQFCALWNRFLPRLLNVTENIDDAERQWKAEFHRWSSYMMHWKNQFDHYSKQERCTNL

## COc1cc2nc(NC(=O)CN3CCN(Cc4ccc(Cl)cc4)CC3)sc2cc1OC
[1]
  inhibition: > 50%
Acetylcholinesterase [2]
  IC50: 0.13 µM

## COc1cc2nc(NC(=O)CN3CCN(CCCN(C)C)CC3)sc2cc1OC
[1]
  inhibition: > 50%
[3]
  inhibition: > 50%
[4]
  inhibition: > 95%
[5]
  inhibition: 90%
Acetylcholinesterase [2]
  IC50: 0.0576 µM
Acetylcholinesterase [6]
  Ki: 0.25 µM
[7]
  IC50 at 24 h: 100 µM
Salmonella typhimurium [8]
  fold change (FC): 0.28
Salmonella typhimurium [9]
  fold change (FC): 1.4
Salmonella typhimurium [10]
  fold change (FC): 0.56
Salmonella typhimurium [11]
  fold change (FC): 0.84
Salmonella typhimurium [12]
  fold change (FC): 1.02
Salmonella typhimurium [13]
  fold change (FC): 1.49
Salmonella typhimurium [14]
  fold change (FC): 0.94
Salmonella typhimurium [15]
  fold change (FC): 0.47
Salmonella typhimurium [16]
  fold change (FC): 1.04
Salmonella typhimurium [17]
  fold change (FC): 0.52
Salmonella typhimurium [18]
  fold change (FC): 1.15
Salmonella typhimurium [19]
  fold change (FC): 0.89
Salmonella typhimurium [20]
  fold change (FC): 0.98
Salmonella typhimurium [21]
  fold change (FC): 0.6
Salmonella typhimurium [22]
  fold change (FC): 0.53
Salmonella typhimurium [23]
  fold change (FC): 1.36
Salmonella typhimurium [24]
  fold change (FC): 1.36
Salmonella typhimurium [25]
  fold change (FC): 1.43
Salmonella typhimurium [26]
  fold change (FC): 0.79
Salmonella typhimurium [27]
  fold change (FC): 0.9
Salmonella typhimurium [28]
  fold change (FC): 0.69
Salmonella typhimurium [29]
  fold change (FC): 1.32
Salmonella typhimurium [30]
  fold change (FC): 0.32
Salmonella typhimurium [31]
  fold change (FC): 0.05

## COc1cc2nc(NC(=O)CN3CCN(CCN(C)C)CC3)sc2cc1OC
[1]
  inhibition: > 50%
[3]
  inhibition: > 50%
[4]
  inhibition: > 95%
[5]
  inhibition: 90%
Acetylcholinesterase [2]
  IC50: 0.0462 µM
Acetylcholinesterase [6]
  Ki: 0.11 µM
[7]
  IC50 at 24 h: > 1000 µM
[32]
  selectivity ratio: 3
Salmonella typhimurium [8]
  fold change (FC): 0.22
Salmonella typhimurium [9]
  fold change (FC): 0.65
Salmonella typhimurium [10]
  fold change (FC): 0.97
Salmonella typhimurium [11]
  fold change (FC): 0.43
Salmonella typhimurium [12]
  fold change (FC): 0
Salmonella typhimurium [13]
  fold change (FC): 0
Salmonella typhimurium [14]
  fold change (FC): 0.87
Salmonella typhimurium [15]
  fold change (FC): 1.14
Salmonella typhimurium [16]
  fold change (FC): 1.03
Salmonella typhimurium [17]
  fold change (FC): 0.33
Salmonella typhimurium [18]
  fold change (FC): 0.33
Salmonella typhimurium [19]
  fold change (FC): 0.11
Salmonella typhimurium [20]
  fold change (FC): 0.78
Salmonella typhimurium [21]
  fold change (FC): 0.55
Salmonella typhimurium [22]
  fold change (FC): 0.55
Salmonella typhimurium [23]
  fold change (FC): 1.09
Salmonella typhimurium [24]
  fold change (FC): 0.55
Salmonella typhimurium [25]
  fold change (FC): 0.47
Salmonella typhimurium [26]
  fold change (FC): 0.66
Salmonella typhimurium [27]
  fold change (FC): 0.49
Salmonella typhimurium [28]
  fold change (FC): 0.27
Salmonella typhimurium [29]
  fold change (FC): 0.27
Salmonella typhimurium [30]
  fold change (FC): 0
Salmonella typhimurium [31]
  fold change (FC): 0

## COc1ccc2nc(NC(=O)CN3CCN(Cc4ccc(Cl)cc4)CC3)sc2c1
[1]
  inhibition: > 50%
[4]
  inhibition: > 95%
[5]
  inhibition: 90%
Acetylcholinesterase [2]
  IC50: 0.22 µM

## COc1ccc2nc(NC(=O)CN3CCN(Cc4ccc(C(F)(F)F)cc4)CC3)sc2c1
[1]
  inhibition: > 50%
Acetylcholinesterase [2]
  IC50: 0.274 µM

## COc1ccc2nc(NC(=O)CN3CCN(CCCN(C)C)CC3)sc2c1
[1]
  inhibition: > 50%
[3]
  inhibition: > 50%
Acetylcholinesterase [2]
  IC50: 0.117 µM

## COc1cc2nc(NC(=O)CN3CCN(Cc4ccc(C)cc4)CC3)sc2cc1OC
[1]
  inhibition: > 50%
Acetylcholinesterase [2]
  IC50: 0.215 µM
